From PubChem
This is a sample that favours compounds with a hit; in the whole collection about 2.2% have one here.
mABHD4 FP = inhibitors of mouse ABHD4; inhibition, % at 8.92 µM; Q8VD66; hit rate 0.54% among 370,000; purified mABHD4, FP-Rh probe fluorescence polarization;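 active = inhibition exceeding the mean over every tested compound plus 3 SD, cut at about 30% in these data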
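Assay system: wild-type mouse ABHD4 protein; compound: single nominal dose of 8.92 µM, 0.89% DMSO final; schedule: 45 min + 60 min at 25 °C; measured by: FP readout, ex 525 nm / em 598 nm; evaluation: % inhibition of FP-Rh probe binding versus controls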
TCR CD3 inh = inhibitors of human TCR-CD3 interaction | TAMRA-labeled TCR probe fluorescence, biochemical | inhibition, % at 9.4 µM | hit rate 0.37% among 360,000 | AID 651800; in the data active = inhibition above about 19%;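 also: recombinant mutant TCR 2C K166C tagged with TAMRA read by polarization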
HTRA1 inhibitor = inhibitors of human serine peptidase HTRA1; inhibition, % at 5.96 µM; recombinant HTRA1, FP-rhodamine activity-based probe, fluorescence polarization; hit rate 0.5% among 340,000; AID 504803; Q92743; in the data active = inhibition above about 36%
LEDGF integ inh = blocks HIV-1 LEDGF/p75-dependent DNA integration; inhibition, % at 3.7 µM; AID 743269; TR-FRET IN-LEDGF/p75 DNA integration, Eu/Cy5; hit rate 0.64% among 370,000;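 active = inhibition above the screen-wide mean plus 3 SD, cut at about 13% in these data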;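 also: signal is the Cy5 over europium emission ratio at 671 and 618 nm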
SIAE inh = inhibitors of human sialic acid acetylesterase SIAE; SIAE FP-Rh probe binding, fluorescence polarization; inhibition, % at 9.66 µM; hit rate 0.69% among 370,000; AID 1053197;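 active = inhibition above a cutoff: mean of compounds within the control limits plus 3 SD of those, cut at about 17% in these data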
Target sequence (Q9HAT2 whole entry, looked up): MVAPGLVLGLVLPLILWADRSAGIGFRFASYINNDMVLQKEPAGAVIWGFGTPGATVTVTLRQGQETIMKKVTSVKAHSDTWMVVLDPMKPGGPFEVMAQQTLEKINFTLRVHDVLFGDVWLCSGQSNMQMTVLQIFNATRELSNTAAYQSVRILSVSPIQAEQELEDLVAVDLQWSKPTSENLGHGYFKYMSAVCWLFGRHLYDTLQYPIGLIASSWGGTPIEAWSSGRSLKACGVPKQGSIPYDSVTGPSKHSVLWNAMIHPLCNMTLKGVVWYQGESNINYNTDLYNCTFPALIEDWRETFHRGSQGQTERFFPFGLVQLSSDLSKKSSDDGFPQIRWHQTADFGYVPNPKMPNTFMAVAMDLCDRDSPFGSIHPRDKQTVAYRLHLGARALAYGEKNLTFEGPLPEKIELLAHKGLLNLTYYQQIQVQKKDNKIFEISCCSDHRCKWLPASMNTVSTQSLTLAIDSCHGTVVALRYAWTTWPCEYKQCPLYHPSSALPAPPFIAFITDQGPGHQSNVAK
TDP2 inh = TDP2 (human) inhibition, absorbance primary screen; O95551; recombinant TDP2, T5PNP hydrolysis, p-nitrophenol absorbance 415 nm; inhibition, % at 12.8 µM; hit rate 0.34% among 370,000; AID 720702;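 active = inhibition above the mean of all tested compounds plus 3 SD, set per campaign, cut at about 25% in these data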
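Incubation: 2 h at 37 °C; Test system: recombinant human TDP2; Quantity: enzyme 120 nM; Read-out basis: percent inhibition; Medium: 50 mM Tris-HCl pH 7.5 with Mg2+, KCl, DTT, BSA; Repeats: single replicate; Compound: 12.8 µM single point, 1% DMSO; Signal: epi absorbance; Reagent: 5 mM T5PNP chromogenic substrate; Benchmarks: no-enzyme high, DMSO-plus-enzyme low.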
SIAE inh conf = confirmation of human SIAE inhibitors. shares compounds with SIAE inh. SIAE FP-Rh activity-based probe, fluorescence polarization. inhibition, % at 9.66 µM. hit rate 13% among 2,300. AID 1117263;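 active = mean inhibition of the replicates above the hit cutoff set in the primary screen, cut at about 17% in these data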;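 also: inhibitors lower polarization as more probe stays unbound to SIAE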
Numbers stand for hits; . = inactive; / = no result given; ! = a repeat was not active.

SMILES | mABHD4 FP | TCR CD3 inh | HTRA1 inhibitor | LEDGF integ inh | SIAE inh | TDP2 inh | SIAE inh conf
O=S(=O)(c1ccccc1Cl)N1CCC(O)(c2cccnc2)CC1 | . | . | . | . | 19.8 | . | .
Cc1ccc([C@@H]2C[C@H]3[C@@H](CN2S(=O)(=O)c2ccc(Cl)cc2)C(=O)C[C@@H](c2cccc4ccccc24)N3S(=O)(=O)c2ccc(C)cc2)cc1 | . | . | . | . | . | . | /
C=CCOC(=O)C1=C(C)NC(SCC(=O)NC(=O)OCC)=C(C#N)C1c1cccnc1 (configuration not stated) | . | . | . | . | 18! | . | .
C[C@H]1[C@@H](N(C)C)CC[C@@]23CCCN2C(=O)CCC[C@@H]13 | . | / | / | . | . | . | /
O=C(O)CSc1nnc(Nc2ccccc2)n1-c1ccccc1 | . | . | . | . | 18.2 | . | .
CC(C)(C)OC(=O)/C=C/[C@@H](CC1CCCC1)Sc1ccc(C(C)(C)C)cc1 | . | / | / | . | . | . | /
CCc1c(-c2cccc(F)c2)ncn1CCc1ccccc1OC | . | . | / | . | . | . | /
Cc1ccc(C(=O)C(OC(=O)CCC(=O)Nc2cccc(C)c2)c2ccccc2)cc1 (configuration not stated) | . | . | . | . | 20.8 | . | .
CSc1ccc(C(c2c(C)[nH][nH]c2=O)c2c(C)[nH][nH]c2=O)cc1 | . | . | . | . | . | . | /
O=C(/C=C/c1ccccc1)NC(=S)Nc1ccccc1O | . | . | . | . | 24 | . | .
COc1ccc(C(C)=O)cc1CC(=O)NCCCn1ccnc1 | . | . | . | . | . | . | /
O=C(Nc1ccc(Br)c(C(F)(F)F)c1)[C@@H]1CC=C[C@@H]2CCN(CC3CC3)C(=O)[C@@H]21 | . | / | / | . | . | . | /
CN(C(=O)COC(=O)c1ccc(Cl)c(S(=O)(=O)N2CCCCCC2)c1)C1CCS(=O)(=O)C1 (configuration not stated) | . | . | . | . | 19 | . | .
CN(C)C(=O)N1CCN(C(=O)[C@H](CCc2ccccc2)NC(=O)[C@H]2O[C@@H](n3cnc4c(N)ncnc43)[C@H](O)[C@@H]2O)CC1 | . | . | / | . | 36 | . | 43
COCCCNC(=O)c1cc(Sc2ccc(F)cc2)nc2ccccc12 | . | . | . | . | 18 | . | .
CCOC(=O)c1c(C)[nH]c(C(=O)NCCc2ccc(OC)c(OC)c2)c1C | . | . | . | . | 22 | . | .
CCOc1ccc(-n2c(C)cc(/C=N/NC(=O)C(N)=O)c2C)cc1 | . | . | . | . | 20 | . | .
O=C(O)c1ccccc1O | . | . | . | . | . | . | /
Nc1nnc(SCC(=O)NNC(=O)c2ccccc2)s1 | . | . | . | . | . | . | /
COc1ccc(C(=O)N/C(=C/c2ccco2)C(=O)N2CCCCCC2)cc1 | . | . | . | . | . | . | /
Cc1ccsc1C(=O)NCCc1nnc2ccccn12 | . | . | . | . | . | . | /
O=C1c2ccccc2-c2c1cccc2C(=O)N1CCN(C(=O)c2ccco2)CC1 | . | . | . | . | . | . | /
Cc1ccc(-c2nnc(SCC(=O)Nc3ccc4c(c3)OCCO4)n2-c2ccc(C)cc2)cc1 | . | / | / | . | . | . | /
O=C(N/C(=C/c1ccco1)C(=O)N1CCCCCC1)c1ccccc1 | . | . | . | . | . | . | /
Cc1cc(=O)n(-c2ccc(C(=O)O)cc2)[nH]1 | . | . | . | . | . | . | /
SMILES | mABHD4 FP | TCR CD3 inh | HTRA1 inhibitor | LEDGF integ inh | SIAE inh | TDP2 inh | SIAE inh conf
CCCCOc1ccc(C(=O)NNC(=S)NC(=O)CC)cc1 | / | / | . | / | / | / | /
CC(=O)Nc1ccc(S(=O)(=O)N2CCC(NC(=O)C(Cc3ccc(C)cc3)NC(C)=O)CC2)cc1 (configuration not stated) | . | . | . | . | . | . | /
Nn1c(Nc2ccccc2)nc2ccccc21 | . | . | . | . | 23.3 | . | .
CN(C(=O)CSc1nc2sc3c(c2c(=O)n1C)CCC3)C1CCS(=O)(=O)C1 (configuration not stated) | . | . | . | . | 18.5 | . | .
CCCCc1c(-c2ccccc2OC)ncn1Cc1ccc(OC)c(Cl)c1 | . | . | / | . | . | . | /
COc1ccc(/C(C)=N/OCC(=O)N=Nc2c(O)[nH]c3ccccc23)cc1 | . | . | . | . | 21 | . | .
CC(=O)Nc1cc(NC(C)=O)cc(C(=O)NCC2(N3CCOCC3)CCCCC2)c1 | . | . | . | . | 21 | . | .
CC(=O)Nc1ccc(S(=O)(=O)Nc2ccc(Cl)cn2)cc1 | . | . | . | . | 87.7 | . | .
CCCCn1c(N)c(N(C(=O)CSc2nnnn2-c2ccccc2)C2CCCC2)c(=O)[nH]c1=O | . | . | . | . | 22 | . | .
O=C1CCCC(O)=C1N=Nc1c(Cl)cc(Cl)cc1Cl | . | . | . | . | 20.8 | . | .
Cc1cccc(N2C(=O)CCC2=O)c1 | . | . | . | . | . | . | /
O=C(O)c1cccc([N+](=O)[O-])c1C(=O)Nc1ccc2ccccc2c1 | . | . | . | . | 21 | . | .
Nc1ncnc2c1ncn2[C@@H]1O[C@H](C(=O)N[C@@H](CO)c2ccccc2)[C@@H](O)[C@H]1O | . | . | / | . | 17 | . | 19
CCC(C)N1C(=O)CN(C2CCCCCC2)C(=O)C1c1ccccc1F (configuration not stated) | . | . | . | . | 19 | . | .
CCc1ccccc1NC(=O)c1cc(C)nn1-c1ccccc1 | . | / | / | . | . | . | /
C(=C\c1ccccc1)/CSc1nnc(-c2cccnc2)o1 | . | . | . | . | 20.9 | . | .
COc1ccc(/C=N/Nc2nc(-c3cccc(S(=O)(=O)N4CCCC4)c3)cs2)cc1OC | . | . | . | . | . | . | /
CN(C)Cc1c(O)ccc2occ(C(=O)c3ccc(F)cc3)c12 | . | . | . | . | 22 | . | .
CSCC[C@H](NC(=O)[C@@H]1Cc2ccccc2CN1)C(=O)Nc1ccc2c(c1)OCO2 | . | . | . | . | 17.6 | . | .
Cc1ccc(S(=O)(=O)N2CCCC2CNC(=O)c2ccccc2)cc1 (configuration not stated) | . | . | . | . | 21.6 | . | .
O=C(N/N=C/c1c[nH]c2ccccc12)c1cc(Cl)ccc1O | . | . | . | . | 18 | . | .
O=Cc1cc2ccccc2nc1SCc1ccc(Cl)c(Cl)c1 | . | . | . | . | . | . | /
NC1=NC(=Nc2cccc(S(N)(=O)=O)c2)c2ccccc21 | . | . | . | . | . | . | /
